# Screening data deposited in PubChem by The Scripps Research Institute Molecular Screening Center.
# TAAR1 antagonist: human TAAR1 antagonism; Q96RJ0; hit rate 1.5% among 360,000; CHO RD-HGA16 TAAR1, Fluo-8 calcium fluorescence, antagonist; inhibition, % at 3 µM;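 active = inhibition above a per-plate cutoff, the mean inhibition of test compounds on that plate plus 3 SD, cut at about 49% in these data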;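 also: 0% = DMSO plus EC80 beta-PEA response and 100% = DMSO alone without agonist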
# Target sequence (Q96RJ0 whole entry, looked up): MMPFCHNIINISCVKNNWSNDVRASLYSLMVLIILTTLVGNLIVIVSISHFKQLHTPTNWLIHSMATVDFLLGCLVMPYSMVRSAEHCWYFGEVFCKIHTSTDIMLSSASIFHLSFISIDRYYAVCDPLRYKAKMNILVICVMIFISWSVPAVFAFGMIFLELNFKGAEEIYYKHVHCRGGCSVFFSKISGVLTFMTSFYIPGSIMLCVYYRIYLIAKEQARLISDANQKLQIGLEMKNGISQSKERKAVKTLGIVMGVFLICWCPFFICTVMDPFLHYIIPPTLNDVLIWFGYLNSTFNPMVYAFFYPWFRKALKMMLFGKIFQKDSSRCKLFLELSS
#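 Material: RD-HGA16 CHO cells with stable hTAAR1 and Gα16; Dosing: single nominal final test compound concentration of 3 µM; Schedule: seeding 17-24 h prior, 75-min 37 °C, 30-min RT dye loading; Detection: kinetic Fluo-8 calcium fluorescence measurement; Measure: % inhibition from peak post-agonist over basal fluorescence ratio; Benchmarks: vehicle and agonist controls.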
# CHO parental Ca: signal in parental CHO cells, OX1R antagonist counter-screen. parental CHO-K1, ATP-induced calcium, Fluo-8 fluorescence. inhibition, % at 5.6 µM. AID 463079. hit rate 0.63% among 330,000;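 active = inhibition above that plate's mean sample inhibition plus 3 SD, cut at about 26% in these data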;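 also: 0% = ATP-challenged DMSO wells and 100% = DMSO wells without ATP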
#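 test system = CHO parental line | reagent = ATP stimulus | measured by = intracellular calcium via Fluo-8 no-wash fluorescent dye | control set = ATP and no-ATP DMSO wells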
# OX1R antag-1: human HCRTR1 antagonism | O43613 | CHO/OX1R cells, Fluo-8 calcium fluorescence, orexin A | inhibition, % at 5 µM | hit rate 0.43% among 330,000 | AID 434989;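 active = inhibition above its plate's threshold, mean inhibition of all tested compounds on the plate plus 3 SD, cut at about 37% in these data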;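 also: 0% = orexin A challenge wells and 100% = SB-334867-A antagonist wells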
# TAAR1 ag: agonists of human TAAR1 | Q96RJ0 | CHO RD-HGA16 TAAR1, Fluo-8 calcium fluorescence; vehicle wells 0%, saturating PEA agonist 100% | activation, % at 3 µM | hit rate 0.99% among 360,000;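 active = activation above the mean activation of all test compounds in the run plus 3 SD, cut at about 38% in these data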
#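 System: CHO-derived RD-HGA16 cells with stable Gα16 and human TAAR1. Times: 17-24 h plating, Fluo-8 75 min 37 °C, 30 min RT. Measured by: calcium-sensitive Fluo-8 signal, excitation 470-495, emission 515-575 nm. Read-out basis: % activation relative to PEA EC100 response. Control set: DMSO and PEA EC100. Repeats: no replicates (n 1).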
# OX1R antag-2: antagonists of human orexin 1 receptor (OX1R) | OX1R-expressing cells, FRET antagonist read-out | hit rate 1.8% among 330,000 | O43613 | inhibition, % at 6.6 µM | AID 485270; in the data active = inhibition mostly above about 38%, no sharp cut-off; inactive = mostly below about 40%;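 also: 0% = agonist challenge alone and 100% = reference antagonist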
# TAAR1 ag confirm: confirmation of human TAAR1 agonists | activation, % at 3 µM | CHO RD-HGA16 TAAR1, Fluo-8 calcium fluorescence; scaled: DMSO 0%, maximal phenethylamine 100% | shares compounds with TAAR1 ag | hit rate 82% among 2,400;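 active = activation above a cutoff set at the run's mean compound activation plus 3 SD, cut at about 39% in these data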
# Ga16 nonsel ag: counter-screen for TAAR1 agonists: nonselective agonists in parental cells | CHO-Ga16 parental, Fluo-8 calcium fluorescence; normalized to maximal ATP response, DMSO zero | shares compounds with TAAR1 ag | activation, % at 3 µM | hit rate 50% among 2,400;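 active = activation above the run cutoff, the mean activation over all tested wells plus 3 SD, cut at about 12% in these data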;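 also: 0% = DMSO wells and 100% = maximal ATP response on the peak over basal ratio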
# TAAR1 desens: human TAAR1 agonist that also desensitizes the receptor; shares compounds with TAAR1 ag; CHO RD-HGA16 hTAAR1, Fluo-8 calcium, beta-PEA response inhibition; inhibition, % at 3 µM; hit rate 46% among 2,400;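 active = inhibition above the run cutoff, the mean inhibition of all test compounds plus 3 SD, cut at about 49% in these data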;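 also: beta-PEA stimulus applied at its EC80; loss of beta-PEA calcium signal after compound pretreatment read as receptor desensitization; 0% = DMSO with beta-PEA at EC80 and 100% = DMSO alone without agonist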
# Ga16 nonsel ant: nonselective Ga16 antagonist in TAAR1 agonist counter-screen | shares compounds with TAAR1 ag | CHO-Ga16 ATP-induced calcium, Fluo-8 fluorescence | inhibition, % at 3 µM | hit rate 39% among 2,400 | AID 651952;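 active = inhibition above the plate's mean compound inhibition plus 3 SD, computed per plate, cut at about 22% in these data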;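 also: 0% = EC80 ATP with DMSO and 100% = DMSO wells without ATP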
# * hit, by the source's call; x = no result shown. A selection: hits, their analogues and other compounds. The true share with any hit is near 3.9%.
SMILES,TAAR1 antagonist,CHO parental Ca,OX1R antag-1,TAAR1 ag,OX1R antag-2,TAAR1 ag confirm,Ga16 nonsel ag,TAAR1 desens,Ga16 nonsel ant
Cc1ccc(S(=O)(=O)N2C3CCCCC3O[C@H]2CC(=O)c2cccc3ccccc23)cc1 (stereo partly specified),-12,x,x,2,x,x,x,x,x
O=C(NC(=S)N1CCN(c2ccc(F)cc2)CC1)c1ccccc1,-4,x,x,4,x,x,x,x,x
O=C(C[C@@H]1C=C[C@H](NC(=O)Cc2ccccn2)[C@@H](CO)O1)NCCc1ccccc1,x,x,x,x,x,x,6,x,8
CC1=C(C(=O)N(C)C)CC(CC(=O)NCCc2ccccn2)C(=O)N1Cc1ccc(C(C)(C)C)cc1 (stereo unspecified),2,x,x,11,x,x,x,x,x
CCCNC(=O)C1(C)CCCN(C(=O)CN2C(=O)c3ccccc3C2=O)C1 (stereo unspecified),-23,x,x,1,x,x,x,x,x
CCN(CC)c1ccc2cc(-c3nc(-c4ccc(OC)cc4)cs3)c(=O)oc2c1,105*,97*,106*,451*,26,355*,606*,89*,96*
Nc1[nH]c(C(=O)c2ccc(Br)cc2)c(-c2ccccc2Cl)c1C(=O)NCCc1c[nH]c2ccccc12,6,x,x,9,x,x,x,x,x
Cc1ccc(CN2CCNC(=O)C2CC(=O)N(C)CCc2ccccc2)cc1 (stereo unspecified),-11,-14,-27,59*,7,78*,0,37,0
Cc1cc(C(=O)COC(=O)C2=NNC(=O)CC2)c(C)n1CCc1ccccc1,15,-25,-23,61*,17,86*,3,76*,10
CCCn1c(=O)c(C(=O)NNC(=O)c2ccccc2Cl)c(O)c2ccccc21,55*,-10,-7,112*,22,72*,65*,36,26*
COC(=O)c1ccc(SCC(=O)N2CCC(C)CC2)c([N+](=O)[O-])c1,-1,-13,-12,4,25,x,x,x,x
Cn1c2c(c(=O)c3ccccc31)CCCC2,7,1,-6,-1,6,x,x,x,x
FC(F)(F)c1nc(-c2ccncc2)ncc1-c1nnnn1-c1ccccc1,5,-23,-10,4,15,x,x,x,x
Cc1nnc(SCc2ccc(C(=O)O)cc2)s1,-22,-7,-15,4,15,x,x,x,x
CC(C)(C)c1ccc(C(=O)NNC(=O)c2cccc(Br)c2)cc1,2,-6,-19,4,7,x,x,x,x
CC(C(=O)N1CCc2ccccc2C1)N1C(=O)c2ccccc2C1=O (stereo unspecified),-14,-9,-17,1,9,x,x,x,x
CCOC(=O)c1c(NS(=O)(=O)c2cccc(OC)c2)sc2c1CCC2,10,-16,-20,55*,5,64*,54*,42,26*
CC(C)N(Cc1ccccc1)S(=O)(=O)c1ccc2c(c1)NC(=O)CO2,-17,-18,-11,1,13,x,x,x,x
CC(C)C[C@H]1CN(CCCC[C@@H]2CNC(=O)C(=O)N2CC2CCCCC2)C(=O)C(=O)N1CCc1ccc(O)cc1,1,x,x,1,x,x,x,x,x
COC(=O)c1cc2c(c3c4cc(OC)ccc4n(S(=O)(=O)c4cccc(C)c4)c13)C(=O)N(C)C2,-13,x,x,-2,x,x,x,x,x
O=C(NCCc1ccccc1)C1CCCN(S(=O)(=O)c2cccc3nonc23)C1 (stereo unspecified),3,-2,-18,9,27,x,x,x,x
COC(=O)c1cccc(C(=O)N2CCCC(C(=O)c3cccc(OC(C)C)c3)C2)c1 (stereo unspecified),-4,-2,-7,53*,15,-2,2,6,6
Cc1ccc(OCc2nnc(SCC(=O)Nc3sc(C)c(C)c3C#N)n2C)cc1,46,1,6,54*,12,10,2,20,5
Cc1ccc(Nc2nc(N)c3ccccc3n2)cc1C,6,x,x,68*,x,67*,2,54*,3
CCn1cc([N+](=O)[O-])c(C(=O)Nc2nc3ccc(OC)cc3s2)n1,7,3,14,1,16,x,x,x,x
SMILES,TAAR1 antagonist,CHO parental Ca,OX1R antag-1,TAAR1 ag,OX1R antag-2,TAAR1 ag confirm,Ga16 nonsel ag,TAAR1 desens,Ga16 nonsel ant
COc1ccc(Nc2nc(N3CCCC3)c3ccccc3n2)cc1,48,-2,1,67*,30,89*,9,86*,19
COc1ccccc1CCNS(=O)(=O)CCNC(=O)c1ccc2c(c1)OCO2,40,-26,-25,74*,16,91*,2,73*,15
O=C(CSCC(=O)NN=Cc1ccccc1O)NN=Cc1ccccc1O,2,x,x,30,x,x,x,x,x
CCOc1ccc(S(=O)(=O)Nc2cccc(C(=O)NCC(c3ccccc3)N(C)C)c2)cc1 (stereo unspecified),28,-10,-23,58*,27,32,23*,15,26*
COc1ccc([C@H]2N[C@]3(CCCN(Cc4ccc(C)cc4)C3=O)[C@H]3C(=O)N(Cc4ccccc4)C(=O)[C@@H]23)cc1,4,x,x,1,x,x,x,x,x
NC(CO)c1csc(NC(=O)Nc2cccc(Cl)c2)n1 (stereo unspecified),-3,x,x,3,x,x,x,x,x
CC(=O)Nc1ccc(O)c(-c2nc3ccccc3s2)c1,15,-18,-21,1,40,x,x,x,x
C=CCN1C(=O)/C(=C/C=C2/N(CC)c3ccc(S(=O)(=O)N(C)C)cc3N2CC)SC1=S,74*,19,18,107*,34,90*,91*,87*,88*
O=C(O)C1NCCc2ccccc21 (stereo unspecified),38,-14,-6,72*,7,67*,0,24,2
CN1CCN(c2nc3cc(C(F)(F)F)ccc3n3cccc23)CC1,-6,-20,-19,62*,14,83*,20*,30,3
COC(=O)CCCCCCCCC(=O)Nc1nc2ccccc2s1,2,-17,-36,50*,51,76*,37*,18,5
COc1ccc(S(=O)(=O)n2nc(OC(=O)c3ccccc3)cc2N)cc1,7,-9,-1,57*,13,51*,13*,6,16
O=C(O)C1CCCCC1C(=O)NCCc1ccc(F)cc1 (stereo unspecified),34,-6,-22,81*,13,93*,3,73*,7
